Columns and labels:
Rattus norvegicus [1] = assay: Increase in liver weight in Wistar rat at 489 umol/kg/day administered through diet for 10 days; type: ADME, organism-based; details: in vivo, po, 240 h
Rattus norvegicus [2] = assay: Hypolipidemic activity in Wistar rat assessed as reduction in plasma triglyceride level at 489 umol/kg/day administered through diet for 10 days; type: functional; details: 240 h
Rattus norvegicus [3] = assay: Hypolipidemic activity in Wistar rat assessed as reduction in plasma cholesterol level at 489 umol/kg/day administered through diet for 10 days; type: functional; details: 240 h
Procedure, shortened: (§1)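 Young male Wistar rats, 170-190 g initial weight, groups of six, given compound mixed thoroughly into Purina Lab Chow ad libitum for 4 or 10 days as stated. Daily dose calculated from food consumption and body weight. Bled by cardiac puncture at end of treatment; plasma cholesterol measured by automated procedure. Expressed as percent reduction versus simultaneous untreated control group; Student's t test.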

Rattus norvegicus [4] = assay: Increase in cholesterol level in Wistar rat liver at 489 umol/kg/day administered through diet for 10 days; type: ADME, organism-based; details: in vivo, po, 240 h
Rattus norvegicus [5] = assay: Increase in cholesterol level in Wistar rat liver at 425 umol/kg/day administered through diet for 10 days; type: ADME, organism-based; details: in vivo, po, 240 h
Rattus norvegicus [6] = assay: Increase in liver weight in Wistar rat at 425 umol/kg/day administered through diet for 10 days; type: ADME, organism-based; details: in vivo, po, 240 h
Rattus norvegicus [7] = assay: Hypolipidemic activity in Wistar rat assessed as reduction in plasma cholesterol level at 425 umol/kg/day administered through diet for 10 days; type: functional; details: 240 h; procedure, shortened: as §1
Rattus norvegicus [8] = assay: Hypolipidemic activity in Wistar rat assessed as reduction in plasma triglyceride level at 425 umol/kg/day administered through diet for 10 days; type: functional; details: 240 h
Rattus norvegicus [9] = assay: Hypolipidemic activity in Wistar rat assessed as reduction in plasma triglyceride level at 392 umol/kg/day administered through diet for 10 days; type: functional; details: 240 h
Procedure, shortened: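 Young male Wistar rats (170-190 g initial weight), groups of six, fed test compound mixed into Purina Lab Chow ad libitum; daily dose calculated from food consumption and body weight. Bled by cardiac puncture at end of treatment; plasma triglycerides measured by automated procedure. Results given as percent reduction versus a simultaneous untreated control group, with significance by Student's t test.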

Rattus norvegicus [10] = assay: Increase in cholesterol level in Wistar rat liver at 392 umol/kg/day administered through diet for 10 days; type: ADME, organism-based; details: in vivo, po, 240 h
Rattus norvegicus [11] = assay: Hypolipidemic activity in Wistar rat assessed as reduction in plasma triglyceride level at 439 umol/kg/day administered through diet for 10 days; type: functional; details: 240 h
Procedure, shortened: (§2)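 Young male Wistar rats (initial weight 170-190 g), groups of six, fed compound mixed into Purina Lab Chow ad libitum for 4 or 10 days; daily dose calculated from food consumption and body weight. Bled by cardiac puncture; plasma cholesterol and triglycerides by automated procedures; percent reduction versus simultaneous untreated controls, Student's t test.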

Rattus norvegicus [12] = assay: Hypolipidemic activity in Wistar rat assessed as reduction in plasma cholesterol level at 392 umol/kg/day administered through diet for 10 days; type: functional; details: 240 h
Procedure, shortened: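 Young male Wistar rats, 170-190 g at start, in groups of six, given compound mixed into Purina Lab Chow ad libitum for 4 or 10 days as stated. Daily dose was calculated from food consumption and body weight. Plasma was taken by cardiac puncture at the end and cholesterol measured by automated procedure. Results are % reduction versus a concurrent untreated control group, with Student's t test.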

Rattus norvegicus [13] = assay: Increase in liver weight in Wistar rat at 461 umol/kg/day administered through diet for 4 days; type: ADME, organism-based; details: in vivo, po, 96 h
Rattus norvegicus [14] = assay: Increase in liver weight in Wistar rat at 439 umol/kg/day administered through diet for 10 days; type: ADME, organism-based; details: in vivo, po, 240 h
Procedure, shortened: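 Male Wistar rats (170-190 g initial), groups of six, dosed via diet ad libitum for 4 or 10 days, daily dose from food consumption. Liver wet weight measured, expressed as g/100 g final body weight, compared with untreated controls run simultaneously.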

Rattus norvegicus [15] = assay: Increase in liver weight in Wistar rat at 392 umol/kg/day administered through diet for 10 days; type: ADME, organism-based; details: in vivo, po, 240 h
Rattus norvegicus [16] = assay: Increase in cholesterol level in Wistar rat liver at 461 umol/kg/day administered through diet for 4 days; type: ADME, organism-based; details: in vivo, po, 96 h
Rattus norvegicus [17] = assay: Increase in cholesterol level in Wistar rat liver at 439 umol/kg/day administered through diet for 10 days; type: ADME, organism-based; details: in vivo, po, 240 h
Rattus norvegicus [18] = assay: Hypolipidemic activity in Wistar rat assessed as reduction in plasma triglyceride level at 461 umol/kg/day administered through diet for 4 days; type: functional; details: 96 h
Rattus norvegicus [19] = assay: Hypolipidemic activity in Wistar rat assessed as reduction in plasma cholesterol level at 461 umol/kg/day administered through diet for 4 days; type: functional; details: 96 h; procedure, shortened: as §1
Rattus norvegicus [20] = assay: Hypolipidemic activity in Wistar rat assessed as reduction in plasma cholesterol level at 439 umol/kg/day administered through diet for 10 days; type: functional; details: 240 h; procedure, shortened: as §1
Rattus norvegicus [21] = assay: Hypolipidemic activity in Wistar rat assessed as reduction in plasma triglyceride level at 591 umol/kg/day administered through diet for 4 days; type: functional; details: 96 h
Rattus norvegicus [22] = assay: Increase in liver weight in Wistar rat at 591 umol/kg/day administered through diet for 4 days; type: ADME, organism-based; details: in vivo, po, 96 h
Rattus norvegicus [23] = assay: Increase in cholesterol level in Wistar rat liver at 591 umol/kg/day administered through diet for 4 days; type: ADME, organism-based; details: in vivo, po, 96 h
Rattus norvegicus [24] = assay: Hypolipidemic activity in Wistar rat assessed as reduction in plasma cholesterol level at 591 umol/kg/day administered through diet for 4 days; type: functional; details: 96 h; procedure, shortened: as §2
Rattus norvegicus [25] = assay: Hypolipidemic activity in Wistar rat assessed as reduction in plasma triglyceride level at 444 umol/kg/day administered through diet for 10 days; type: functional; details: 240 h
Rattus norvegicus [26] = assay: Hypolipidemic activity in Wistar rat assessed as reduction in plasma cholesterol level at 444 umol/kg/day administered through diet for 10 days; type: functional; details: 240 h; procedure, shortened: as §1
Rattus norvegicus [27] = assay: Increase in cholesterol level in Wistar rat liver at 444 umol/kg/day administered through diet for 10 days; type: ADME, organism-based; details: in vivo, po, 240 h
Rattus norvegicus [28] = assay: Increase in liver weight in Wistar rat at 444 umol/kg/day administered through diet for 10 days; type: ADME, organism-based; details: in vivo, po, 240 h

SMILES: CCCCCCCCCCOc1ccc(C(=O)OC)cc1
- Activity (Rattus norvegicus [1]): 19%
- inhibition in vivo at 489 µmol/kg (Rattus norvegicus [2]): 94%
- inhibition in vivo at 489 µmol/kg (Rattus norvegicus [3]): 36%
- Activity (Rattus norvegicus [4]): 43%

SMILES: CCCCCCCCCCCCCCCCCCCc1ccc(C(=O)O)cc1
- Activity (Rattus norvegicus [5]): 0%
- Activity (Rattus norvegicus [6]): 10%
- inhibition in vivo at 425 µmol/kg (Rattus norvegicus [7]): 8%
- inhibition in vivo at 425 µmol/kg (Rattus norvegicus [8]): 2%

SMILES: CCCCCCCCCCCCCCOc1ccc(C(=O)OCC)cc1
- inhibition in vivo at 392 µmol/kg (Rattus norvegicus [9]): 61%
- Activity (Rattus norvegicus [10]): 0%
- inhibition in vivo at 439 µmol/kg (Rattus norvegicus [11]): 54%
- inhibition in vivo at 392 µmol/kg (Rattus norvegicus [12]): 33%
- Activity (Rattus norvegicus [13]): 16%
- Activity (Rattus norvegicus [14]): 10%
- Activity (Rattus norvegicus [15]): 2%
- Activity (Rattus norvegicus [16]): 20%
- Activity (Rattus norvegicus [17]): 3%
- inhibition in vivo at 461 µmol/kg (Rattus norvegicus [18]): 42%
- inhibition in vivo at 461 µmol/kg (Rattus norvegicus [19]): 23%
- inhibition in vivo at 439 µmol/kg (Rattus norvegicus [20]): 24%

SMILES: CCCCCCCCOc1ccc(C(=O)O)cc1
- inhibition in vivo at 591 µmol/kg (Rattus norvegicus [21]): 35%
- Activity (Rattus norvegicus [22]): 0%
- Activity (Rattus norvegicus [23]): 12%
- inhibition in vivo at 591 µmol/kg (Rattus norvegicus [24]): 8%

SMILES: CCCCCCCCCCCOc1ccc(C(=O)OC)cc1
- inhibition in vivo at 444 µmol/kg (Rattus norvegicus [25]): 88%
- inhibition in vivo at 444 µmol/kg (Rattus norvegicus [26]): 45%
- Activity (Rattus norvegicus [27]): 41%
- Activity (Rattus norvegicus [28]): 23%

From ChEMBL document CHEMBL3272012, “5-(Tetradecyloxy)-2-furancarboxylic acid and related hypolipidemic fatty acid-like alkyloxyarylcarboxylic acids” (J Med Chem, 1977)
